{"source": "paper PMC3041652", "about": "(Arteriosclerosis, thrombosis, and vascular biology, 2011)", "key": {"[1]": {"system": "elastinolytic activity in brachiocephalic atherosclerotic lesions", "test": "Elastinolytic in situ zymography of brachiocephalic artery lesions", "assay_type": "biochemical, mouse", "procedure,_shortened": "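Brachiocephalic lesion sections came from apoE-knockout mice fed a high-fat diet for 12 weeks. They were incubated with a fluorescently quenched elastin substrate in incubation buffer alone or with added 100 nmol/L test compound, 20 mmol/L EDTA or 1 μmol/L reference MMP inhibitor. Elastinolytic activity was read as green fluorescence.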"}, "[2]": {"test": "Body weight and plasma lipids after 4 weeks of infusion", "assay_type": "in vivo, apoE-knockout mice", "settings": "4.6 mg/kg per day for 4 weeks"}, "[3]": {"system": "mouse monocyte-derived macrophages", "test": "In vitro serum starvation-induced apoptosis of macrophages", "assay_type": "cell-based"}, "[4]": {"system": "rabbit granuloma foam-cell macrophages", "test": "In vitro serum starvation-induced apoptosis of foam-cell macrophages", "assay_type": "cell-based"}, "other MMPs [5]": {"system": "other MMPs", "settings": "cited from earlier work"}, "[6]": {"test": "Plasma concentration of inhibitor after osmotic minipump infusion", "assay_type": "in vivo, apoE-knockout mice", "procedure,_shortened": "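ApoE-knockout mice on a high-fat diet (n=6) received test compound at 4.6 mg/kg body weight per day by osmotic minipump. MMP inhibitory activity in plasma was measured with a fluorogenic substrate, and inhibitor concentration was derived from a calibration inhibition curve. Intact compound in plasma extracts was confirmed by micro-HPLC coupled to mass spectrometry.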"}, "[7]": {"system": "apoE-knockout mice atherosclerotic plaques", "assay_type": "in vivo, mouse", "procedure,_shortened": "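ApoE-null mice (71% C57BL/6, 29% 129 background), both sexes, fed a high-fat diet for 8 weeks. They then received subcutaneous interscapular osmotic minipumps of test compound at 4.6 mg/kg body weight per day in sterile PBS (n=23) or PBS alone (n=27), with the diet continued 4 weeks. Brachiocephalic artery, proximal aorta, descending aorta and heart were analysed histologically. Apoptosis and calcification were scored by immunohistochemistry; calcification area was normalised to lesion area; mean±SEM.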"}, "[8]": {"system": "mouse smooth muscle cells", "test": "FasL-induced apoptosis of smooth muscle cells", "assay_type": "cell-based", "settings": "untreated cells 78±29; unchanged"}, "other MMPs [9]": {"system": "other MMPs"}, "mouse MMP-12": {"target": "mouse MMP-12 (Mus musculus, UniProt P34960)", "sequence (P34960 110-473)": "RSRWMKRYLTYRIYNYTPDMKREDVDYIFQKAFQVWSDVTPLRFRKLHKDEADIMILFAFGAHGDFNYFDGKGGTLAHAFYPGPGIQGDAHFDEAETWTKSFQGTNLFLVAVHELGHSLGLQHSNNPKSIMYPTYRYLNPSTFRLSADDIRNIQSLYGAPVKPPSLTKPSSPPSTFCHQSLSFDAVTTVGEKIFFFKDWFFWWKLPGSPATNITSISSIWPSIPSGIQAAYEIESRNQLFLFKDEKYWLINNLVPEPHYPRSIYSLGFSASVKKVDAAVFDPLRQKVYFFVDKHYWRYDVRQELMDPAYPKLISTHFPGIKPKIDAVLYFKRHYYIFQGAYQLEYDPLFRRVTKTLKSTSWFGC", "test": "Inhibition of mouse MMP-12", "assay_type": "biochemical"}, "[10]": {"system": "monocyte/macrophage invasion", "test": "In vivo subcutaneous sponge monocyte/macrophage invasion assay", "set-up": "species or system C57Bl/6;Sv129 mice", "procedure,_shortened": "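Male C57Bl/6;Sv129 mice carrying multiple subcutaneous sponges were infused by osmotic minipump with test compound (n=7) or PBS (n=7). Sponges were retrieved and either used to isolate monocytes/macrophages or formalin-fixed for histology of proliferation and apoptosis.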"}, "N-cadherin": {"system": "N-cadherin", "test": "N-cadherin Western blotting in macrophages treated with active MMP-12", "assay_type": "cell-based"}, "[11]": {"system": "mouse monocyte-derived macrophages", "test": "In vitro proliferation of monocyte-derived macrophages", "assay_type": "cell-based", "settings": "100 nmol/L"}, "human MMP-12": {"target": "human MMP-12", "settings": "read-out: Ki against human MMP-12; cited from earlier work"}, "[12]": {"settings": "compared with active MMP-12 alone, 100 nmol/L"}}, "note": "pKi: −log10 of the molar value.", "data": [{"smiles": "O=C(O)CN(CCN(CC(=O)O)CC(=O)O)CC(=O)O", "note": "[EDTA, reference compound]", "values": [{"measurement": "reduction of elastinolytic activity", "setting": "[1]; 20 mmol/L", "value": "94±5", "unit": "%"}]}, {"smiles": "CNC(=O)[C@H](Cc1ccccc1)NC(=O)[C@H](CC(C)C)[C@H](CSc1cccs1)C(=O)NO", "note": "[BB94, reference compound]", "values": [{"measurement": "reduction of elastinolytic activity", "setting": "[1]; 1 μmol/L", "value": "95±4", "unit": "%"}]}, {"smiles": "NC(=O)[C@H](CCC(=O)O)NC(=O)[C@H](CCC(=O)O)NC(=O)[C@H](Cc1cc(-c2ccc(-c3cccc(Cl)c3)cc2)no1)CP(=O)(O)c1ccc(Br)cc1", "note": "[RXP470.1]", "values": [{"measurement": "reduction of elastinolytic activity", "setting": "[1]; 100 nmol/L, P<0.05", "value": 74, "unit": "%"}, {"measurement": "elastinolytic activity, fluorescence of total plaque area", "setting": "[1]; 100 nmol/L, incubation buffer alone 4.1±0.5%", "value": "1.1±0.3", "unit": "%"}, {"measurement": "tolerability", "setting": "[2]", "value": "well tolerated"}, {"measurement": "body weight", "setting": "[2]; control 35.7±1.2 g", "value": "36.2 ± 0.9", "unit": "g"}, {"measurement": "inhibition of apoptosis", "setting": "[3]; [12]", "value": 91, "unit": "%"}, {"measurement": "apoptotic rate relative to control cells", "setting": "[3]; no added MMP-12", "value": "significantly reduced"}, {"measurement": "inhibition of apoptosis", "setting": "[4]; [12]", "value": 91, "unit": "%"}, {"measurement": "apoptotic rate relative to control cells", "setting": "[4]; no added MMP-12", "value": "significantly reduced"}, {"measurement": "less potent against other MMPs than against human MMP-12", "setting": "other MMPs [5]", "value": "2 to 4 orders of magnitude"}, {"measurement": "form observed in plasma of infused mice (mass spectroscopy fingerprint analysis)", "setting": "[6]", "value": "intact form"}, {"measurement": "reduction of atherosclerotic plaque cross-sectional area", "setting": "[7]; at 4 different vascular sites, male and female mice, Western diet", "value": "approximately 50%"}, {"measurement": "frequency of intraplaque macrophage apoptosis", "setting": "[7]; baseline 15.3±3.0%", "value": "18.1±5.8", "unit": "%"}, {"measurement": "reduction in apoptotic frequency, cleaved PARP-1 immunohistochemistry", "setting": "[7]; brachiocephalic artery plaques", "value": 57, "unit": "%"}, {"measurement": "reduction in apoptotic frequency, pyknotic/fragmented nuclei", "setting": "[7]; brachiocephalic artery plaques", "value": 43, "unit": "%"}, {"measurement": "reduction of the number of ISEL-positive macrophages", "setting": "[7]; brachiocephalic artery plaques, P<0.05", "value": 42, "unit": "%"}, {"measurement": "increase of smooth muscle cell:macrophage ratio", "setting": "[7]; brachiocephalic artery, P<0.05", "value": 33, "unit": "%"}, {"measurement": "smooth muscle cells as a proportion of all plaque cells", "setting": "[7]; brachiocephalic artery, control 31±3%, P<0.05", "value": "41±3", "unit": "%"}, {"measurement": "percentage of macrophages of plaque cells", "setting": "[7]; brachiocephalic artery, control 42±1%, P<0.01", "value": "36±2", "unit": "%"}, {"measurement": "area of calcification normalized to lesion area", "setting": "[7]; control 5.9±2.2%", "value": "0.8±0.6", "unit": "%"}, {"measurement": "percentage of proliferating macrophages in brachiocephalic plaques, Ki67", "setting": "[7]; control 14.8±3.1%", "value": "13.6±2.2", "unit": "%"}, {"measurement": "necrotic core size, percentage of total plaque area", "setting": "[7]; control 24±2%", "value": "13±3", "unit": "%"}, {"measurement": "number of lesions showing elastin fragmentation", "setting": "[7]; control 37%, P<0.05", "value": 8, "unit": "%"}, {"measurement": "increase in collagen content of lesions", "setting": "[7]; did not reach statistical significance", "value": 26, "unit": "%"}, {"measurement": "minimum cap thickness", "setting": "[7]; no inhibitor 8.7±1.0, baseline 10.2±1.5", "value": "16.4±2.2", "unit": "μm"}, {"measurement": "lesion size, brachiocephalic artery", "setting": "[7]; treated mice, at commencement of drug administration 147±32", "value": "153±31 ×10^3 μm^2"}, {"measurement": "total elastin content of plaques", "setting": "[7]; vs control", "value": "no difference"}, {"measurement": "endothelial coverage over plaques", "setting": "[7]; vs control mice", "value": "no differences"}, {"measurement": "expression of vascular cell adhesion molecule-1 and MCP-1 and -2", "setting": "[7]; vs control mice", "value": "no difference"}, {"measurement": "reduction in the number of mice with any detectable atherosclerotic lesion, thoracic aorta", "setting": "[7]; vs controls", "value": 70, "unit": "%"}, {"measurement": "reduction in the number of plaques containing buried fibrous layers", "setting": "[7]; vs controls", "value": 65, "unit": "%"}, {"measurement": "reduction of plaque cross-sectional area, brachiocephalic artery", "setting": "[7]; vs controls after 12 weeks of high-fat feeding, P<0.05", "value": 44, "unit": "%"}, {"measurement": "decrease in the area of calcification normalized to lesion area", "setting": "[7]; vs controls, P<0.01", "value": 86, "unit": "%"}, {"measurement": "reduction in lesion necrotic core size", "setting": "[7]; vs controls, P<0.05", "value": 46, "unit": "%"}, {"measurement": "reduction in plaque area, aortic sinus", "setting": "[7]; vs controls, P<0.05", "value": 37, "unit": "%"}, {"measurement": "reduction in plaque area, proximal aorta", "setting": "[7]; vs controls, P<0.05", "value": 61, "unit": "%"}, {"measurement": "reduction in plaque size, thoracic aorta", "setting": "[7]; vs controls, P<0.05", "value": 88, "unit": "%"}, {"measurement": "reduction in the incidence of calcification in lesions", "setting": "[7]; vs controls, P<0.05", "value": 72, "unit": "%"}, {"measurement": "rate of FasL-induced apoptosis", "setting": "[8]", "value": "70±29 ×10^4 ALU"}, {"measurement": "in vitro selectivity for MMP-12 over other MMPs", "setting": "other MMPs [9]", "value": "greater than 100 fold"}, {"measurement": "pKi", "setting": "mouse MMP-12", "value": 8.40}, {"measurement": "proliferative rate of sponge macrophages", "setting": "[10]; control 4.0±1.1%", "value": "5.6±1.6", "unit": "%"}, {"measurement": "apoptotic cells in sponges", "setting": "[10]; mouse, in vivo", "value": "no apoptotic cells were detected"}, {"measurement": "reduction of invasive capacity of monocyte/macrophages", "setting": "[10]; vs controls, P<0.01", "value": 48, "unit": "%"}, {"measurement": "effect on reduction of full-length N-cadherin expression by active MMP-12", "setting": "N-cadherin; coincubation with active MMP-12", "value": "reversed"}, {"measurement": "formation of the cleaved fragment of N-cadherin", "setting": "N-cadherin; in the presence of active MMP-12", "value": "negated"}, {"measurement": "macrophage proliferation", "setting": "[11]; absence of added active MMP-12, control 36±5%", "value": "46±13", "unit": "%"}, {"measurement": "macrophage proliferation", "setting": "[11]; presence of added active MMP-12, MMP-12 alone 46±2%", "value": "39±12", "unit": "%"}, {"measurement": "pKi", "setting": "human MMP-12", "value": 9.70}]}]}
